Assay results: ChEMBL document CHEMBL2086252, “Syntheses and evaluation of anticonvulsant activity of novel branched alkyl carbamates” (J Med Chem, 2012)
The source made the active and inactive calls.

Experiments:
Rattus norvegicus [1] = assay: Neurotoxicity in pilocarpine-induced status epilepticus Sprague-Dawley albino rat model assessed as minimal motor impairment at 30 mg/kg, ip after 1 hr by rotarod test; type: toxicity, organism-based; set-up: dose 30 mg/kg, route intraperitoneal; conditions: in vivo
Summary of the method: (§1)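 Rat pilocarpine status epilepticus model: test carbamate given at 0 or 30 min after the first observed Racine stage 3 motor seizure, which marks SE onset. Neurotoxicity was scored within the same model.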

Rattus norvegicus [2] = assay: Neurotoxicity in pilocarpine-induced status epilepticus Sprague-Dawley albino rat model assessed as minimal motor impairment at 300 mg/kg, ip after 0.5 hrs by rotarod test; type: toxicity, organism-based; set-up: dose 300 mg/kg, route intraperitoneal; conditions: in vivo; summary of the method: as §1
Rattus norvegicus [3] = assay: Neurotoxicity in pilocarpine-induced status epilepticus Sprague-Dawley albino rat model assessed as minimal motor impairment at 100 mg/kg, ip after 0.5 hrs by rotarod test; type: toxicity, organism-based; set-up: dose 100 mg/kg, route intraperitoneal; conditions: in vivo
Mus musculus [4] = assay: Neurotoxicity in albino CF1 mouse assessed as minimal motor impairment at 300 mg/kg, ip after 0.5 hrs by rotarod test; type: toxicity, organism-based; set-up: dose 300 mg/kg, route intraperitoneal; conditions: in vivo
Summary of the method: (§2)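 Mice dosed ip at 30, 100 or 300 mg/kg, then tested 0.5 h and 4 h after administration in the MES or scMet test. Protection was recorded as animals protected over animals tested. Neurotoxicity was recorded as motor impairment or sedation, as animals affected over animals tested.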

Mus musculus [5] = assay: Neurotoxicity in albino CF1 mouse assessed as minimal motor impairment at 30 mg/kg, ip after 4 hrs by rotarod test; type: toxicity, organism-based; set-up: dose 30 mg/kg, route intraperitoneal; conditions: in vivo; summary of the method: as §2
Rattus norvegicus [6] = assay: Neurotoxicity in pilocarpine-induced status epilepticus Sprague-Dawley albino rat model assessed as minimal motor impairment at 300 mg/kg, ip after 2 hrs by rotarod test; type: toxicity, organism-based; set-up: dose 300 mg/kg, route intraperitoneal; conditions: in vivo; summary of the method: as §1
Mus musculus [7] = assay: Anticonvulsant activity in albino CF1 mouse assessed as protection against subcutaneous metrazol-induced seizures at 30 mg/kg, ip after 0.5 hrs; type: functional, organism-based; set-up: dose 30 mg/kg; summary of the method: as §2
Rattus norvegicus [8] = assay: Anticonvulsant activity in Sprague-Dawley albino rat assessed as protection against maximal electroshock-induced seizures at 30 mg/kg, po after 30 mins; type: functional, organism-based; set-up: dose 30 mg/kg
Summary of the method: (§3)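 Rats dosed orally. Anti-MES protection was scored as animals protected over animals tested at each time after dosing. Neurotoxicity was scored as motor impairment or sedation, as animals affected over animals tested.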

Rattus norvegicus [9] = assay: Neurotoxicity in pilocarpine-induced status epilepticus Sprague-Dawley albino rat model assessed as minimal motor impairment at 100 mg/kg, ip after 2 hrs by rotarod test; type: toxicity, organism-based; set-up: dose 100 mg/kg, route intraperitoneal; conditions: in vivo
Mus musculus [10] = assay: Anticonvulsant activity in albino CF1 mouse assessed as protection against maximal electroshock-induced seizures at 300 mg/kg, ip after 0.5 hrs; type: functional, organism-based; set-up: dose 300 mg/kg; summary of the method: as §2
Rattus norvegicus [11] = assay: Neurotoxicity in pilocarpine-induced status epilepticus Sprague-Dawley albino rat model assessed as minimal motor impairment at 30 mg/kg, ip after 0.25 hr by rotarod test; type: toxicity, organism-based; set-up: dose 30 mg/kg, route intraperitoneal; conditions: in vivo; summary of the method: as §1
Rattus norvegicus [12] = assay: Anticonvulsant activity in Sprague-Dawley albino rat assessed as protection against maximal electroshock-induced seizures at 30 mg/kg, po after 2 hrs; type: functional, organism-based; set-up: dose 30 mg/kg; summary of the method: as §3
Rattus norvegicus [13] = assay: Neurotoxicity in Sprague-Dawley albino rat assessed as minimal motor impairment at 30 mg/kg, po by rotarod test; type: toxicity, organism-based; set-up: dose 30 mg/kg, route oral; conditions: in vivo; summary of the method: as §3
Mus musculus [14] = assay: Anticonvulsant activity in albino CF1 mouse assessed as protection against subcutaneous metrazol-induced seizures at 100 mg/kg, ip after 4 hrs; type: functional, organism-based; set-up: dose 100 mg/kg; summary of the method: as §2
Mus musculus [15] = assay: Anticonvulsant activity in albino CF1 mouse assessed as protection against subcutaneous metrazol-induced seizures at 30 mg/kg, ip after 4 hrs; type: functional, organism-based; set-up: dose 30 mg/kg; summary of the method: as §2
Rattus norvegicus [16] = assay: Neurotoxicity in pilocarpine-induced status epilepticus Sprague-Dawley albino rat model assessed as minimal motor impairment at 30 mg/kg, ip after 2 hrs by rotarod test; type: toxicity, organism-based; set-up: dose 30 mg/kg, route intraperitoneal; conditions: in vivo; summary of the method: as §1
Mus musculus [17] = assay: Anticonvulsant activity in albino CF1 mouse assessed as protection against maximal electroshock-induced seizures at 300 mg/kg, ip after 4 hrs; type: functional, organism-based; set-up: dose 300 mg/kg; summary of the method: as §2
Rattus norvegicus [18] = assay: Neurotoxicity in pilocarpine-induced status epilepticus Sprague-Dawley albino rat model assessed as minimal motor impairment at 30 mg/kg, ip after 4 hrs by rotarod test; type: toxicity, organism-based; set-up: dose 30 mg/kg, route intraperitoneal; conditions: in vivo; summary of the method: as §1
Mus musculus [19] = assay: Neurotoxicity in albino CF1 mouse assessed as minimal motor impairment at 100 mg/kg, ip after 4 hrs by rotarod test; type: toxicity, organism-based; set-up: dose 100 mg/kg, route intraperitoneal; conditions: in vivo; summary of the method: as §2
Rattus norvegicus [20] = assay: Anticonvulsant activity in Sprague-Dawley albino rat assessed as protection against maximal electroshock-induced seizures at 30 mg/kg, po after 15 mins; type: functional, organism-based; set-up: dose 30 mg/kg; summary of the method: as §3
Mus musculus [21] = assay: Anticonvulsant activity in albino CF1 mouse assessed as protection against maximal electroshock-induced seizures at 30 mg/kg, ip after 0.5 hrs; type: functional, organism-based; set-up: dose 30 mg/kg; summary of the method: as §2
Rattus norvegicus [22] = assay: Neurotoxicity in pilocarpine-induced status epilepticus Sprague-Dawley albino rat model assessed as minimal motor impairment at 100 mg/kg, ip after 0.25 hr by rotarod test; type: toxicity, organism-based; set-up: dose 100 mg/kg, route intraperitoneal; conditions: in vivo
Rattus norvegicus [23] = assay: Neurotoxicity in pilocarpine-induced status epilepticus Sprague-Dawley albino rat model assessed as minimal motor impairment at 100 mg/kg, ip after 4 hrs by rotarod test; type: toxicity, organism-based; set-up: dose 100 mg/kg, route intraperitoneal; conditions: in vivo
Rattus norvegicus [24] = assay: Anticonvulsant activity in Sprague-Dawley albino rat assessed as protection against maximal electroshock-induced seizures at 30 mg/kg, po after 4 hrs; type: functional, organism-based; set-up: dose 30 mg/kg; summary of the method: as §3
Mus musculus [25] = assay: Neurotoxicity in albino CF1 mouse assessed as minimal motor impairment at 30 mg/kg, ip after 0.5 hrs by rotarod test; type: toxicity, organism-based; set-up: dose 30 mg/kg, route intraperitoneal; conditions: in vivo; summary of the method: as §2
Mus musculus [26] = assay: Anticonvulsant activity in albino CF1 mouse assessed as protection against subcutaneous metrazol-induced seizures at 300 mg/kg, ip after 0.5 hrs; type: functional, organism-based; set-up: dose 300 mg/kg; summary of the method: as §2
Rattus norvegicus [27] = assay: Neurotoxicity in pilocarpine-induced status epilepticus Sprague-Dawley albino rat model assessed as minimal motor impairment at 300 mg/kg, ip after 0.25 hr by rotarod test; type: toxicity, organism-based; set-up: dose 300 mg/kg, route intraperitoneal; conditions: in vivo; summary of the method: as §1
Mus musculus [28] = assay: Anticonvulsant activity in albino CF1 mouse assessed as protection against maximal electroshock-induced seizures at 30 mg/kg, ip after 4 hrs; type: functional, organism-based; set-up: dose 30 mg/kg; summary of the method: as §2
Mus musculus [29] = assay: Neurotoxicity in albino CF1 mouse assessed as minimal motor impairment at 300 mg/kg, ip after 4 hrs by rotarod test; type: toxicity, organism-based; set-up: dose 300 mg/kg, route intraperitoneal; conditions: in vivo; summary of the method: as §2
Rattus norvegicus [30] = assay: Neurotoxicity in pilocarpine-induced status epilepticus Sprague-Dawley albino rat model assessed as minimal motor impairment at 300 mg/kg, ip after 4 hrs by rotarod test; type: toxicity, organism-based; set-up: dose 300 mg/kg, route intraperitoneal; conditions: in vivo; summary of the method: as §1
Rattus norvegicus [31] = assay: Neurotoxicity in pilocarpine-induced status epilepticus Sprague-Dawley albino rat model assessed as minimal motor impairment at 100 mg/kg, ip after 1 hr by rotarod test; type: toxicity, organism-based; set-up: dose 100 mg/kg, route intraperitoneal; conditions: in vivo
Rattus norvegicus [32] = assay: Anticonvulsant activity in Sprague-Dawley albino rat assessed as protection against maximal electroshock-induced seizures at 30 mg/kg, po after 1 hr; type: functional, organism-based; set-up: dose 30 mg/kg; summary of the method: as §3
Mus musculus [33] = assay: Anticonvulsant activity in albino CF1 mouse assessed as protection against maximal electroshock-induced seizures at 100 mg/kg, ip after 4 hrs; type: functional, organism-based; set-up: dose 100 mg/kg; summary of the method: as §2
Mus musculus [34] = assay: Anticonvulsant activity in albino CF1 mouse assessed as protection against subcutaneous metrazol-induced seizures at 300 mg/kg, ip after 4 hrs; type: functional, organism-based; set-up: dose 300 mg/kg; summary of the method: as §2
Rattus norvegicus [35] = assay: Neurotoxicity in pilocarpine-induced status epilepticus Sprague-Dawley albino rat model assessed as minimal motor impairment at 30 mg/kg, ip after 0.5 hrs by rotarod test; type: toxicity, organism-based; set-up: dose 30 mg/kg, route intraperitoneal; conditions: in vivo; summary of the method: as §1
Mus musculus [36] = assay: Anticonvulsant activity in albino CF1 mouse assessed as protection against subcutaneous metrazol-induced seizures at 100 mg/kg, ip after 0.5 hrs; type: functional, organism-based; set-up: dose 100 mg/kg; summary of the method: as §2
Rattus norvegicus [37] = assay: Anticonvulsant activity in Sprague-Dawley albino rat assessed as protection against pilocarpine-induced status epilepticus at 65 mg/kg, ip; type: functional, organism-based; set-up: dose 65 mg/kg
Summary of the method: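 Pilocarpine status epilepticus model in rats. Number and severity of convulsive seizures were observed behaviourally.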

Rattus norvegicus [38] = assay: Protective index, ratio of TD50 for po dosed Sprague-Dawley albino rat by rotarod test to ED50 for po dosed Sprague-Dawley albino rat by subcutaneous metrazol seizures test; type: functional
Summary of the method: (§4)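 Protective index calculated as TD50/ED50, with TD50 and ED50 taken from the same species and dosing route.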

Rattus norvegicus [39] = assay: Anticonvulsant activity in po dosed Sprague-Dawley albino rat assessed as protection against subcutaneous metrazol-induced seizures; type: functional
Summary of the method: (§5)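 Quantitative testing: rats dosed orally or ip in MES and scMet tests, and mice dosed ip, including the 6 Hz (32 mA) psychomotor seizure test. ED50 and TD50 were reported in mg/kg with ranges in parentheses. Protective index was calculated as TD50/ED50.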

[40] = Neurotoxicity in po dosed Sprague-Dawley albino rat assessed as minimal motor impairment by rotarod test; type: toxicity, organism-based; conditions: in vivo
Summary of the method: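 Rats dosed orally; 4 rats per time point after dosing. Neurotoxicity was scored as motor impairment or sedation and reported as number of animals affected over number tested.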

Rattus norvegicus [41] = assay: Anticonvulsant activity in po dosed Sprague-Dawley albino rat assessed as protection against maximal electroshock-induced seizures; type: functional; summary of the method: as §5
Rattus norvegicus [42] = assay: Protective index, ratio of TD50 for po dosed Sprague-Dawley albino rat by rotarod test to ED50 for po dosed Sprague-Dawley albino rat by maximal electroshock seizures test; type: functional; summary of the method: as §4

CCC(C)CCOC(N)=O (racemic)
Toxic: Activity (Rattus norvegicus [2]) | Activity (Rattus norvegicus [3]) | Activity (Mus musculus [4]) | Activity (Rattus norvegicus [22]) | Activity (Rattus norvegicus [27])
active: Activity (Mus musculus [10]) | Activity (Rattus norvegicus [37])
Non-toxic: Activity (Rattus norvegicus [1]) | Activity (Mus musculus [5]) | Activity (Rattus norvegicus [6]) | Activity (Rattus norvegicus [9]) | Activity (Rattus norvegicus [11]) | Activity (Rattus norvegicus [13]) | Activity (Rattus norvegicus [16]) | Activity (Rattus norvegicus [18]) | Activity (Mus musculus [19]) | Activity (Rattus norvegicus [23]) | Activity (Mus musculus [25]) | Activity (Mus musculus [29]) | Activity (Rattus norvegicus [30]) | Activity (Rattus norvegicus [31]) | Activity (Rattus norvegicus [35])
inactive: Activity (Mus musculus [7]) | Activity (Rattus norvegicus [8]) | Activity (Rattus norvegicus [12]) | Activity (Mus musculus [14]) | Activity (Mus musculus [15]) | Activity (Mus musculus [17]) | Activity (Rattus norvegicus [20]) | Activity (Mus musculus [21]) | Activity (Rattus norvegicus [24]) | Activity (Mus musculus [26]) | Activity (Mus musculus [28]) | Activity (Rattus norvegicus [32]) | Activity (Mus musculus [33]) | Activity (Mus musculus [34]) | Activity (Mus musculus [36])

NC(=O)OCC(COC(N)=O)c1ccccc1 [FELBAMATE]
25 mg/kg: ED50 (Rattus norvegicus [41])
> 500 mg/kg: TD50 [40]
> 250 mg/kg: ED50 (Rattus norvegicus [39])
>2: Ratio TD50/ED50 (Rattus norvegicus [38])
20: Ratio TD50/ED50 (Rattus norvegicus [42])
